Sampled rows, rich in hits. Any-hit rate of the full collection: about 3%.
Hsp70 activator – Hsp70 transcriptional activators, primary screen, cell-based, HeLa, Hsp70 promoter luciferase, luminescence, 10 µM; HeLa Hsp70 promoter luciferase reporter; scaled: vehicle 0, proteasome-inhibitor control 100%; activation, % at 10 µM; hit rate 0.04% among 200,000; AID 1203, 2008;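 active = activation above the mean across all tested compounds plus 3 SD, cutoff set per campaign, cut at about 5.5% in these data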;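 also: 100% = MG132 at 30 µM as the positive control and 0% = DMSO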
NPY-Y1 antag – NPY-Y1 receptor antagonists, primary screen, cell-based; Neuropeptide Y receptor type 1 (Homo sapiens), P25929; HEK293-CNG Y1 cells, membrane potential fluorescence; NPY at EC95, then isoproterenol; inhibition, % at 3.6 µM; hit rate 1% among 200,000;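 active = inhibition above the campaign mean inhibition of all tested compounds plus 3 SD, cut at about 20% in these data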;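 also: 0% = DMSO wells given NPY plus isoproterenol and 100% = isoproterenol alone without NPY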
Target sequence (P25929 whole entry, looked up): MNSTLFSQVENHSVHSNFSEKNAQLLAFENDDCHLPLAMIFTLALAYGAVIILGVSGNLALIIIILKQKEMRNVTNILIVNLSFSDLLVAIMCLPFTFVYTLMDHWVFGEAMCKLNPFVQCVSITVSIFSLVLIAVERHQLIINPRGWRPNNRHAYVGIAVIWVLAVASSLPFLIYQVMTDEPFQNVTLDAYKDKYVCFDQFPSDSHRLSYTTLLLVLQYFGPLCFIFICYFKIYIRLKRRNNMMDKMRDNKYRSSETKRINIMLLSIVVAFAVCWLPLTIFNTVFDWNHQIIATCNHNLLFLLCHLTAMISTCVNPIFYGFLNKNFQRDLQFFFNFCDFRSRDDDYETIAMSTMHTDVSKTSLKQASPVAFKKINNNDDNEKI
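Material: HEK293 Y1/CNG channel cell line; also added: NPY (25 nM), isoproterenol (1 µM), Ro 20-1724 (25 µM); doses: one concentration, 3.6 µM, in 0.4% DMSO; schedule: compound incubation 1 h at room temperature, readout 45 min post-stimulation; technique: membrane potential fluorescence; measure: fluorescence ratio normalized to % inhibition between controls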
NPY Y2 blocker – NPY-Y2 receptor antagonists, primary screen, cell-based; hit rate 0.99% among 140,000; Neuropeptide Y receptor type 2 (Homo sapiens), P49146; inhibition, % at 2.7 µM; NPY-Y2 expressing cells, antagonist mode; AID 793, 2007; in the data active = inhibition above about 17%;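 also: 0% = vehicle with agonist challenge and 100% = reference antagonist with challenge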
NPY-Y2 PAM-ag – NPY-Y2 potentiators or agonists, primary screen, cell-based | Neuropeptide Y receptor type 2 (Homo sapiens), P49146 | cells expressing NPY-Y2, potentiator/agonist read-out | activation, % at 3.6 µM | hit rate 0.45% among 220,000 | AID 1359, 2008; in the data active = activation above about 27%;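 also: cells stimulated with NPY near EC25 plus isoproterenol at EC100; 0% = vehicle plus submaximal agonist and 100% = vehicle plus saturating agonist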
Wee1 stabilizer – Wee1 degradation inhibitors, primary screen, cell-based, HeLa, Wee1K328M-luciferase, luminescence; hit rate 1.2% among 220,000; HeLa Luc-Wee1K328M stability; 100% = proteasome inhibitor MG132 effect; AID 1321, 2008; reporter increase, % at 5 µM; Wee1-like protein kinase (Homo sapiens), P30291;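 active = activation above the mean of all tested compounds plus 3 SD, set per screening run, cut at about 8.8% in these data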;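 also: cells exposed to compound for 20 h before luminescence read; 0% = DMSO alone and 100% = MG132 at 30 µM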
NPY-Y1 PAM-ag – NPY-Y1 receptor potentiators or agonists, primary screen, cell-based; Neuropeptide Y receptor type 1 (Homo sapiens), P25929; activation, % at 3.6 µM; NPY-Y1 expressing cells, potentiator/agonist activation; hit rate 0.37% among 220,000; in the data active = activation above about 33%, passing the limit was not always enough;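 also: cells stimulated with NPY at EC10 then isoproterenol at EC100; 0% = low agonist plus stimulus and 100% = saturating agonist plus stimulus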
NPY-Y2 confirm – NPY-Y2 potentiators or agonists, confirmation, cell-based | shares compounds with NPY-Y2 PAM-ag | cell-based NPY-Y2 potentiator/agonist assay | activation, % at 3.6 µM | hit rate 20% among 450 | AID 1539, 2009; in the data active = activation above about 33%
NPY-Y1 counter – NPY-Y1 potentiators or agonists, counter-screen for NPY-Y2 potentiator project, cell-based, fluorescence | hit rate 20% among 450 | shares compounds with NPY-Y2 PAM-ag | activation, % at 3.6 µM | Y1 HEK293-CNG cells, membrane potential fluorescence; in the data active = activation above about 45%;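 also: cells stimulated with submaximal NPY then isoproterenol with phosphodiesterase inhibitor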
NPY-Y1 agonist 2 – NPY-Y1 direct agonists, selectivity assay for NPY-Y2 potentiator project, cell-based, fluorescence. shares compounds with NPY-Y2 PAM-ag. HEK293 Y1-CNGC, membrane potential fluorescence, agonism. activation, % at 3.6 µM. hit rate 37% among 450;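 active = activation above the mean of DMSO-only control wells plus 3 SD, cut at about 18% in these data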;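 also: cells stimulated with 1 µM isoproterenol plus the PDE inhibitor Ro 20-1724; 0% = isoproterenol with DMSO and no NPY and 100% = 40 nM NPY; Y1 agonists lower the membrane potential dye signal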
CNGC inh – CNGC cAMP sensor activity inhibitors, counter-screen for NPY-Y2 potentiator project, cell-based, HEK293-CNG parental, membrane potential fluorescence; inhibition, % at 3.6 µM; isoproterenol cAMP; shares compounds with NPY-Y2 PAM-ag; AID 1703, 2009; hit rate 32% among 450;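 active = inhibition above the control-well mean plus 3 SD of those wells, cut at about 22% in these data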;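 also: 0% = DMSO with isoproterenol and 100% = DMSO without isoproterenol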
Y2 agonist ctr – NPY-Y2 direct agonists, counter-screen for NPY-Y2 potentiator project, cell-based, fluorescence | hit rate 56% among 450 | shares compounds with NPY-Y2 PAM-ag | HEK293 Y2/CNGC cells, membrane potential fluorescence, agonist mode | activation, % at 3.6 µM;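 active = activation above the mean of solvent-only control wells plus 3 SD, cut at about 10% in these data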;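 also: cells stimulated by isoproterenol with no NPY added so direct agonism is tested; 0% = DMSO with isoproterenol alone and 100% = NPY at EC100 plus isoproterenol; agonism lowers probe fluorescence through less cAMP and CNG channel opening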
Starred values were filed as active, the others as inactive; . = no result given.

SMILES | Hsp70 activator | NPY-Y1 antag | NPY Y2 blocker | NPY-Y2 PAM-ag | Wee1 stabilizer | NPY-Y1 PAM-ag | NPY-Y2 confirm | NPY-Y1 counter | NPY-Y1 agonist 2 | CNGC inh | Y2 agonist ctr
CCCN1C2CCCC1CC(NC(=O)Nc1ccc(C(C)C)cc1)C2 (stereo not given) | 0.0 | -7.1 | -0.1 | 34.4* | 0.1 | 13.5 | 22.0 | 30.1 | 19.1* | 28.2* | 24.4*
CC(=O)N(Cc1ccco1)C1(C(=O)NC2CCCCC2)CCCCC1 | -0.3 | 10.4 | 5.3 | -2.8 | 0.7 | 18.8 | . | . | . | . | .
CC(C)C(NC(=O)c1ccccc1)C(=O)OCc1cc([N+](=O)[O-])cc2c1OCOC2 (stereo not given) | -0.5 | 4.4 | 1.8 | 7.5 | 3.3 | -8.0 | . | . | . | . | .
COc1ccc(C(=O)Nc2cccc(C)c2)cc1S(=O)(=O)N1CCOCC1 | 0.5 | 1.9 | 6.3 | 6.0 | -0.8 | -0.4 | . | . | . | . | .
COc1ccc(NC2c3ccccc3C(=O)N2Cc2ccccc2Cl)cc1OC (stereo not given) | . | . | . | -12.3 | 0.8 | -13.8 | . | . | . | . | .
CCCN1Cc2cccc(C(=O)N3CCN(c4ccccc4)CC3)c2C1=O | 0.1 | 1.8 | 2.5 | 38.0* | 2.8 | 3.5 | -5.3 | 5.1 | -15.4 | -3.7 | 9.0
CCn1c(=NC(=O)CSC(C)=O)sc2cc(OC)ccc21 | -0.1 | -9.0 | -7.5 | 34.3* | -2.7 | 45.9 | 22.9 | 27.7 | 42.6* | 28.6* | 41.3*
CCCCC/C=C\C[C@H](O)/C=C/c1cccc(C[C@H](O)CCCCO)n1 | -0.3 | 0.2 | -1.6 | -7.3 | 2.1 | -6.9 | . | . | . | . | .
Cc1nc2ccccc2nc1SCC(=O)N1CCC(C)CC1 | -0.2 | 4.5 | 12.1 | -25.9 | -1.5 | -1.7 | . | . | . | . | .
COc1ccc(NC(=O)CCc2nc3ccccc3[nH]2)cc1 | -0.1 | 4.1 | . | -13.2 | 1.7 | -31.3 | . | . | . | . | .
COc1ccccc1N1CCN(C(=O)c2sc3nc(-c4ccc(F)cc4)cn3c2C)CC1 | -0.3 | 2.9 | 2.1 | -3.5 | -1.2 | -19.4 | . | . | . | . | .
O=C(CC1C(=O)NCCN1C(=O)Nc1ccc(Cl)cc1)Nc1ccc(F)cc1 (stereo not given) | 0.1 | -6.5 | . | 28.9* | -3.5 | 34.0 | 55.2* | 74.9* | 57.9* | 57.2* | 50.4*
O=C(NCCc1cccc(Cl)c1)c1ccc(Cl)c([N+](=O)[O-])c1 | -0.1 | 3.5 | 4.3 | 35.0* | -1.1 | 27.0 | 20.2 | 31.7 | 21.9* | 27.3* | 25.5*
CNc1nc(N)c(C(=O)C23CC4CC(CC(C4)C2)C3)s1 | -0.1 | -6.3 | . | 31.4* | 0.7 | 26.5 | 11.4 | 17.4 | 14.5 | 11.8 | 1.5
Fc1ccc(Nc2nc(-c3cccnc3)cs2)cc1 | 0.0 | -12.7 | . | 33.7* | 4.0 | 33.5 | 34.8* | 58.1* | 58.6* | 43.1* | 43.4*
c1ccc(CSc2nc3ncncc3[nH]2)cc1 | . | . | . | 47.9* | -1.8 | -7.5 | 1.9 | -3.9 | -0.8 | 7.2 | 19.2*
